# Measured values of several laboratories.
# PTGS2: Prostaglandin G/H synthase 2 (PTGS2, Homo sapiens, UniProt P35354)
# Penicillin-binding protein 2X: Penicillin-binding protein 2X (Streptococcus pneumoniae R6, UniProt P59676)
Structure (SMILES),target,test,setting,quantity,value
CCCCC/C=C\C/C=C\C/C=C\C/C=C\CCCC(=O)OC(CO)CO,"Fatty acid-binding protein 5-ANS (Mus musculus, UniProt Q05816)","ligand displacement, fluorescence",,Ki,1 µM
C=CCOc1ccc(C(=O)/C=C/c2ccc(OC)cc2)c(OS(=O)(=O)c2ccc(F)cc2)c1I,PTGS2,"enzyme activity, inhibitor",,IC50,28.9 µM
COc1cc2c(cc1OC)CN(CCc1ccc(NC(=O)c3cccc4c(=O)c5cccc(OC)c5[nH]c34)cc1)CC2,"Alpha-1D adrenergic receptor (ADRA1D, Homo sapiens, UniProt P25100)",cell-free assay,,Ki,0.144 µM
Fc1c(F)c(F)c(OCCn2c(CNCC34CC5CC(CC(C5)C3)C4)nc3ccccc32)c(F)c1F,Penicillin-binding protein 2X,"binding, MST",,Kd,70 µM
COc1ccc2cc3[n+](cc2c1OC)CCc1cc2c(cc1-3)OCO2,"Zinc finger protein GLI1 (GLI1, Homo sapiens, UniProt P08151)","binding, SPR",,Kd,~0.652 µM
CC(C)(C)CNCc1nc2ccccc2n1CCOc1ccccc1,Penicillin-binding protein 2X,"binding, MST",,Kd,115 µM
Cn1c(=O)n(CCCCN2CCC3(CC2)OCc2ccccc23)c2ccccc21,"Sigma non-opioid intracellular receptor 1 (SIGMAR1, Cavia porcellus, UniProt Q60492)","ligand displacement, radioligand",cell membranes,Ki,0.0141 µM
C=CCOc1ccc(C(=O)/C=C/c2cccc(F)c2)c(OS(=O)(=O)c2ccc(F)cc2)c1I,PTGS2,"enzyme activity, inhibitor",,IC50,18.6 µM
CN1CC[C@@]2(C)c3cc(OC(=O)Nc4ccccc4)ccc3N(C)[C@@H]12,"Retinal dehydrogenase 2 (ALDH1A2, Homo sapiens, UniProt O94788)","enzyme activity, inhibitor, fluorescence","15 min, pH 7.5",IC50,< 10 µM
